Reference: article PMC3729426 (Chemistry (Weinheim an der Bergstrasse, Germany), 2012)
Ends that are not written are not given here. Lumi4(Tb) = Lumi4(Tb) terbium luminescent complex

Tests used:
[1] = test system: MDCKII cells; format: cell-based, canine; conditions: summary of microscopic observations at higher concentrations
Procedure, shortened: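 MDCKII cells were incubated 30 min at 37 °C in DMEM with FBS, or serum-free, with Tb3+ complex–peptide conjugates at 5, 20 or 60 μM. In one condition, 5 μM conjugate was combined with 30 μM unconjugated Arg9. Live cells were imaged by time-gated luminescence microscopy (10 μs delay, λex 365 nm, λem 540 ± 10 nm) to score punctate versus diffuse cytoplasmic/nuclear distribution.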

[2] = test system: MDCKII cells

Substance | mechanism of delivery mediated by the CPP [1] | intracellular disulfide reduction observed microscopically [2] | fluorescein signal distribution immediately after washing ([2]; MDCKII cells, 17 (10 μM), serum-free medium, 10 min, 37 °C, continuous wave fluorescence) | fluorescein signal distribution 2 h post-wash ([2]; MDCKII cells, 17 (10 μM), serum-free medium, 10 min, imaged 2 h post-wash) | Tb3+-to-fluorescein LRET emission ratio (520 nm/540 nm), 2 h post-wash versus immediate ([2]; MDCKII cells, nuclear region, 17 (10 μM), 4 separate experiments)
3: an N-terminal fusion of Lumi4(Tb) to Tat (49–57) ({Lumi4(Tb)}-RKKRRQRRR; UniProt P04608 49-57, looked up, fragment) [compound 3] | non-endocytic, cytoplasmic delivery | – | – | – | –
17: cysteine amide-linked heterodimer of Lumi4 and TEGTMP coupled via a disulfide bond to the peptide Cys-TAT(47–57)-Lys(FAM) [compound 17] | non-endocytic, cytoplasmic delivery | its disulfide bond is reduced in the cytoplasm and nucleus | primarily diffuse throughout the cytoplasm and nucleus | punctate staining pattern predominant | significantly reduced
